From ChEMBL document CHEMBL4373718, “Germacrane Sesquiterpenoids as a New Type of Anticardiac Fibrosis Agent Targeting Transforming Growth Factor β Type I Receptor” (J Med Chem, 2019)
Activity calls are given as the source filed them. No cut-off for these calls is given here.

What was measured:
[1] = target: T1, TGF-beta receptor type-1 (Rattus norvegicus) (UniProt P80204); experiment: Inhibition of TGFbeta1 receptor in TGFbeta1-stimulated Sprague-Dawley rat cardiac fibroblasts assessed as reduction in fibronectin expression at 10 uM measured after 12 hrs by Western blot analysis relative to control
T1 sequence (whole entry): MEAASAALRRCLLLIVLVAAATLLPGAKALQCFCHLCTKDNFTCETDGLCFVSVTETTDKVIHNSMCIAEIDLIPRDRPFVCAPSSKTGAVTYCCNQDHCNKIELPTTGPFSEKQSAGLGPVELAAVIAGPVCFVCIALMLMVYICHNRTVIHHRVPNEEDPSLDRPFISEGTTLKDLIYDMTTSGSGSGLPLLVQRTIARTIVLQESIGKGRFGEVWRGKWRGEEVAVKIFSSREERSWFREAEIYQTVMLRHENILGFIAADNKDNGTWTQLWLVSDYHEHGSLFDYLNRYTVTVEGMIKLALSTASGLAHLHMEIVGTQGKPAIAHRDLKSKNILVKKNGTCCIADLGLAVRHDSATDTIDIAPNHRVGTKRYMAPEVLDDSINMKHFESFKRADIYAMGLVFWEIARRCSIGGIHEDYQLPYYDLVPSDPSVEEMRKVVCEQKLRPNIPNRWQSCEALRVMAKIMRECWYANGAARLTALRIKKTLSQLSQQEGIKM
Method in brief: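 Primary rat cardiac fibroblasts (passages 2–4, 3×10^5 per well) treated with compound plus 10 ng/mL TGFβ1 for 12 h; tested at 2.5, 5 and 10 µM. Lysates run on 10% SDS-PAGE (30 µg protein), probed for FN, α-SMA and collagen I/III, and quantified by densitometry against GAPDH. N=3 independent experiments.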

[2] = target: T1, TGF-beta receptor type-1 (Rattus norvegicus); experiment: Inhibition of TGFbeta1 receptor in TGFbeta1-stimulated Sprague-Dawley rat cardiac fibroblasts assessed as reduction in fibronectin expression at 50 uM measured after 12 hrs by Western blot analysis
Method in brief: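 Screen in primary rat cardiac fibroblasts: compounds at 50 µM or 10 µM given with 10 ng/mL TGFβ1 for 12 h. FN measured by Western blot with GAPDH loading control and densitometry. N=3 independent experiments.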

Rattus norvegicus [3] = experiment: Antifibrotic activity in abdominal aortic constriction Sprague-Dawley rat model of cardiac fibrosis assessed as decrease in heart alpha-SMA level at 10 mg/kg, ip administered once daily for 4 weeks measured post-last dose by immunohistochemical analysis; format: functional, organism-based
Method in brief: (§1)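 Male SD rats (200–250 g, n = 8/group) had the suprarenal abdominal aorta tied with 4-0 silk around a 21-G probe, which was then removed; sham rats had surgery without constriction. Dosing was ip daily for 4 weeks in saline with 0.5% DMSO and 5% Kolliphor HS 15. Ventricle slices were formalin-fixed, paraffin-embedded and cut into 4 µm sections. FN and α-SMA were read by immunohistochemistry and collagen by Masson's trichrome.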

Rattus norvegicus [4] = experiment: Antifibrotic activity in abdominal aortic constriction Sprague-Dawley rat model of cardiac fibrosis assessed as systolic left ventricular anterior wall thickness at 10 mg/kg, ip administered once daily for 4 weeks measured post-last dose by echocardiography (reference value: 3.92 +/- 0.42 mm); format: functional
Rattus norvegicus [5] = experiment: Antifibrotic activity in abdominal aortic constriction Sprague-Dawley rat model of cardiac fibrosis assessed as diastolic left ventricular anterior wall thickness at 10 mg/kg, ip administered once daily for 4 weeks measured post-last dose by echocardiography (reference value: 2.48 +/- 0.42 mm); format: functional
Rattus norvegicus [6] = experiment: Antifibrotic activity in abdominal aortic constriction Sprague-Dawley rat model of cardiac fibrosis assessed as systolic left ventricular posterior wall thickness at 10 mg/kg, ip administered once daily for 4 weeks measured post-last dose by echocardiography (reference value: 3.62 +/- 0.26 mm); format: functional
Rattus norvegicus [7] = experiment: Antifibrotic activity in abdominal aortic constriction Sprague-Dawley rat model of cardiac fibrosis assessed as ejection fraction at 10 mg/kg, ip administered once daily for 4 weeks measured post-last dose by echocardiography (reference value: 79.59 +/- 3.13%); format: functional
Rattus norvegicus [8] = experiment: Antifibrotic activity in abdominal aortic constriction Sprague-Dawley rat model of cardiac fibrosis assessed as diastolic left ventricular posterior wall thickness at 10 mg/kg, ip administered once daily for 4 weeks measured post-last dose by echocardiography (reference value: 2.33 +/- 0.31 mm); format: functional
[9] = target: T1, TGF-beta receptor type-1 (Rattus norvegicus); experiment: Inhibition of TGFbeta1 receptor in TGFbeta1-stimulated Sprague-Dawley rat cardiac fibroblasts assessed as reduction in collagen 3 expression at 20 uM measured after 12 hrs by Western blot analysis
Method in brief: (§2)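 Primary adult male SD rat cardiac fibroblasts were used at passages 2–4, seeded at 3×10^5 per well. Cells were co-treated with compound and 10 ng/mL TGFβ1 for 12 h. Lysates (30 µg protein) were run on 10% SDS-PAGE, Western blotted for FN, α-SMA, collagen I and III, normalised to GAPDH and quantified by densitometry; N = 3 independent experiments.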

Rattus norvegicus [10] = experiment: Antifibrotic activity in abdominal aortic constriction Sprague-Dawley rat model of cardiac fibrosis assessed as diastolic left ventricular internal diameter at 10 mg/kg, ip administered once daily for 4 weeks measured post-last dose by echocardiography (reference value: 7.60 +/- 0.63 mm); format: functional
[11] = target: T1, TGF-beta receptor type-1 (Rattus norvegicus); experiment: Inhibition of TGFbeta1 receptor in TGFbeta1-stimulated Sprague-Dawley rat cardiac fibroblasts assessed as reduction in fibronectin expression at 20 uM measured after 12 hrs by Western blot analysis; method in brief: as §2
[12] = target: T1, TGF-beta receptor type-1 (Rattus norvegicus); experiment: Inhibition of TGFbeta1 receptor in TGFbeta1-stimulated Sprague-Dawley rat cardiac fibroblasts assessed as reduction in collagen 1 expression at 20 uM measured after 12 hrs by Western blot analysis; method in brief: as §2
Rattus norvegicus [13] = experiment: Antifibrotic activity in abdominal aortic constriction Sprague-Dawley rat model of cardiac fibrosis assessed as systolic left ventricular internal diameter at 10 mg/kg, ip administered once daily for 4 weeks measured post-last dose by echocardiography (reference value: 3.99 +/- 0.41 mm); format: functional
[14] = target: T1, TGF-beta receptor type-1 (Rattus norvegicus); experiment: Inhibition of TGFbeta1 receptor in TGFbeta1-stimulated Sprague-Dawley rat cardiac fibroblasts assessed as reduction in alpha-SMA expression at 20 uM measured after 12 hrs by Western blot analysis; method in brief: as §2
Rattus norvegicus [15] = experiment: Antifibrotic activity in abdominal aortic constriction Sprague-Dawley rat model of cardiac fibrosis assessed as fractional shortening at 10 mg/kg, ip administered once daily for 4 weeks measured post-last dose by echocardiography (reference value: 48.17 +/- 4.69%); format: functional
Rattus norvegicus [16] = experiment: Antifibrotic activity in abdominal aortic constriction Sprague-Dawley rat model of cardiac fibrosis assessed as decrease in heart fibronectin level at 10 mg/kg, ip administered once daily for 4 weeks measured post-last dose by immunohistochemical analysis; format: functional, organism-based; method in brief: as §1
Rattus norvegicus [17] = experiment: Antifibrotic activity in abdominal aortic constriction Sprague-Dawley rat model of cardiac fibrosis assessed as decrease in heart collagen level at 10 mg/kg, ip administered once daily for 4 weeks measured post-last dose by Masson's trichrome staining-based histological analysis; format: functional, organism-based; method in brief: as §1
[18] = target: T1, TGF-beta receptor type-1 (Rattus norvegicus); experiment: Inhibition of TGFbeta1 receptor in TGFbeta1-stimulated Sprague-Dawley rat cardiac fibroblasts assessed as reduction in fibronectin expression at 2 mM measured after 12 hrs by Western blot analysis
[19] = target: T1, TGF-beta receptor type-1 (Rattus norvegicus); experiment: Inhibition of TGFbeta1 receptor in TGFbeta1-stimulated Sprague-Dawley rat cardiac fibroblasts assessed as reduction in alpha-SMA expression at 2 mM measured after 12 hrs by Western blot analysis
[20] = target: T1, TGF-beta receptor type-1 (Rattus norvegicus); experiment: Inhibition of TGFbeta1 receptor in TGFbeta1-stimulated Sprague-Dawley rat cardiac fibroblasts assessed as reduction in collagen 1 expression at 2 mM measured after 12 hrs by Western blot analysis
[21] = target: T1, TGF-beta receptor type-1 (Rattus norvegicus); experiment: Inhibition of TGFbeta1 receptor in TGFbeta1-stimulated Sprague-Dawley rat cardiac fibroblasts assessed as reduction in collagen 3 expression at 2 mM measured after 12 hrs by Western blot analysis

Row | SMILES | fibronectin reduction verdict (active/not active) [1] | fibronectin reduction (active/not active) [2] | other results
1 | C=C(C)[C@@H]1C[C@@H](N2CCCCC2)/C(C)=C/CCC2=C[C@@H]1OC2=O | inactive | inactive | 
2 | COC(=O)C1=C(C)NC(C)=C(C(=O)OC)C1c1ccccc1[N+](=O)[O-] [NIFEDIPINE] |  |  | Activity (Rattus norvegicus [3]): Active; Activity (Rattus norvegicus [4]): 3.23 mm; Activity (Rattus norvegicus [5]): 2.02 mm; Activity (Rattus norvegicus [6]): 3.19 mm; Activity (Rattus norvegicus [7]): 72.6%; Activity (Rattus norvegicus [8]): 1.97 mm; inhibition [9]: Active; Activity (Rattus norvegicus [10]): 8.32 mm; inhibition [11]: Active; inhibition [12]: Active; Activity (Rattus norvegicus [13]): 4.69 mm; inhibition [14]: Active; Activity (Rattus norvegicus [15]): 42.79%; Activity (Rattus norvegicus [16]): Active; Activity (Rattus norvegicus [17]): Active
3 | C=C(C)[C@@H]1C/C=C(\C)[C@H](OC(=O)c2cc(C(F)(F)F)cc(C(F)(F)F)c2)CCC2=C[C@@H]1OC2=O | Active | Active | 
4 | C=C(C)[C@@H]1C/C=C(C)/C(=N\OC(C)=O)CCC2=C[C@@H]1OC2=O | inactive | inactive | 
5 | C=C(C)[C@@H]1C/C=C(\C)[C@H](F)CCC2=C[C@@H]1OC2=O |  | Active | 
6 | C=C(C)[C@@H]1CC/C(C)=C/CCC2=C[C@@H]1OC2=O |  | Active | 
7 | C=C(C)[C@@H]1C/C=C(\C)[C@H](OC(=O)c2ccc(C(F)(F)F)cc2)CCC2=C[C@@H]1OC2=O |  | Active | 
8 | C=C(C)[C@@H]1C/C=C(\C)[C@@H](O)CCC2=C[C@@H]1OC2=O |  | Active | 
9 | C=C(C)[C@@H]1C/C=C(\C)[C@H](Cl)CCC2=C[C@@H]1OC2=O | Active | Active | 
10 | C=C(C)[C@@H]1C/C=C(\C)[C@H](O)CCC2=C[C@@H]1OC2=O |  | Active | 
11 | C=C(C)[C@@H]1C[C@@H](N2CCOCC2)/C(C)=C/CCC2=C[C@@H]1OC2=O | inactive | inactive | 
12 | C=C(C)[C@@H]1C/C=C(\C)[C@H](Br)CCC2=C[C@@H]1OC2=O | Active | Active | 
13 | C=C(C)[C@@H]1C[C@@H](N2CCCC2)/C(C)=C/CCC2=C[C@@H]1OC2=O | inactive | inactive | 
14 | C=C(C)[C@@H]1C/C=C(\C)[C@H](N=[N+]=[N-])CCC2=C[C@@H]1OC2=O |  | Active | 
15 | C=C(C)[C@@H]1C[C@@H](OC=O)/C(C)=C/CCC2=C[C@@H]1OC2=O | inactive | inactive | 
16 | C=C(C)[C@@H]1C[C@@H](OC(C)C)/C(C)=C/CCC2=C[C@@H]1OC2=O | inactive | inactive | 

Row | SMILES | fibronectin reduction verdict (active/not active) [1] | fibronectin reduction (active/not active) [2] | other results
17 | C=C(C)[C@@H]1C[C@@H](OCC)/C(C)=C/CCC2=C[C@@H]1OC2=O | inactive | inactive | 
18 | O=C1CCC[C@@H]2[C@H]3CCC[N+]4([O-])CCC[C@@H](CN12)[C@@H]34 (stereo partly specified) |  |  | inhibition [18]: Active; inhibition [19]: Active; inhibition [20]: Active; inhibition [21]: Active
19 | C=C(C)[C@@H]1CC/C(C)=C/CC[C@@H](C(=O)OC)CC1=O | inactive | inactive | 
20 | C=C(C)[C@@H]1C/C=C(\C)[C@H](OC(C)=O)CCC2=C[C@@H]1OC2=O |  | Active | 
21 | C=C(C)[C@@H]1C/C=C(\C)[C@H](OC(=O)c2ccc([N+](=O)[O-])cc2)CCC2=C[C@@H]1OC2=O | Active | Active | 
22 | C=C(C)[C@@H]1CC[C@]2(C)O[C@@H]2CCC2=C[C@@H]1OC2=O |  | Active | 
23 | C=C(C)[C@@H]1C/C=C(\C)[C@H](O[N+](=O)[O-])CCC2=C[C@@H]1OC2=O |  | Active | 
24 | C=C(C)[C@@H]1C/C=C(\C)[C@H](OC(=O)c2cccnc2Cl)CCC2=C[C@@H]1OC2=O | Active | Active | 
25 | C=C(C)[C@@H]1C/C=C(\C)[C@H](OC)CCC2=C[C@@H]1OC2=O |  | Active | 
26 | C=C1CC[C@@H](C(=C)C)[C@@H]2C=C(CC[C@H]1F)C(=O)O2 |  | Active | 
27 | C=C(C)[C@@H]1CC/C(C)=C/CC[C@@H](C(=O)OCC)CC1=O | inactive | inactive | 
28 | C=C(C)[C@@H]1C/C=C(C)/C(=N\OC(=O)c2ccco2)CCC2=C[C@@H]1OC2=O | inactive | inactive | 
29 | C=C(C)[C@@H]1C/C=C(\C)[C@H](OCC)CCC2=C[C@@H]1OC2=O |  | Active | 
30 | C=C(C)[C@@H]1C/C=C(\C)[C@H](OC(=O)c2cccs2)CCC2=C[C@@H]1OC2=O |  | Active | 
31 | C=C(C)[C@@H]1C[C@@H](O)/C(C)=C/CCC2=C[C@@H]1OC2=O | Active | Active | 
32 | C=C(C)[C@@H]1C[C@@H](OC)/C(C)=C/CCC2=C[C@@H]1OC2=O | inactive | inactive | 
